The values below come from ChEMBL document CHEMBL1127547, “Synthesis and biological activities of a new set of irreversibly acting 2-(4'-isothiocyanatobenzyl)imidazoline analogs in rat thoracic aorta” (J Med Chem, 1994).

As usually defined, the EC50 is the concentration giving half of the maximal effect. The Emax is the maximal effect, on the per cent scale that the assay sets.

Values joined by “and” are separate entries in the source; they are usually repeats but may differ in a detail not shown here. Equal values may be shown once.

The species entered for series [1] is Rattus norvegicus. Kind of series: Concentration that produces 50% of the maximal response to compound without phenoxybenzamine pretreatment on rat thoracic aorta strips. The class given is functional. In short, it runs like this:
(§1)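 Helically cut thoracic aorta strips from male Sprague-Dawley rats (300–450 g) in a 10-mL water-jacketed bath of physiological salt solution. After 1 h equilibration, strips were primed with 10^-8 M phenylephrine, and a phenylephrine curve (10^-9 to 3×10^-5 M) was run. Cumulative analog curves were read 20–30 min after each addition. Emax is given relative to the 30 μM phenylephrine maximum. Mean ± SEM, n = 4–7.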

For series [2], the species on record is Rattus norvegicus. Kind of series: Percent of maximal contractile response to compound without phenoxybenzamine pretreatment on rat thoracic aorta strips. In short, it runs like this:
as §1

For series [3], the species on record is Rattus norvegicus. Kind of series: Percent of maximal contractile response to compound with phenoxybenzamine pretreatment on rat thoracic aorta strips. In short, it runs like this: (§2)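 Rat aortic strips (male Sprague-Dawley) were pretreated with phenoxybenzamine 3×10^-6 M for 20 min and washed before cumulative analog curves were run. Responses were taken 20–30 min after each addition. Maximal contraction is expressed relative to 30 μM phenylephrine, obtained before pretreatment. Mean ± SEM, n = 4–7; Student's t test against the untreated control.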

Series [4] is filed under the species Rattus norvegicus. Kind of series: Concentration that produces 50% of the maximal response to compound with phenoxybenzamine pretreatment on rat thoracic aorta strips. The class given is functional. In a few lines: as §2
For series [5], the species on record is Rattus norvegicus. Kind of series: Percent of maximal contractile response to compound in rat thoracic aorta strips. In a few lines: as §1
For series [6], the species on record is Rattus norvegicus. Kind of series: Concentration that produces 50% of the maximal response to compound in rat thoracic aorta strips in the presence of PBZ and IDA. Format: functional. In a few lines:
(§3)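 Rat aortic strips were given PBZ for 20 min, then washed out and exposed to idazoxan for 60 min before cumulative analog curves (3×10^-8–10^-4 M). Readings were taken 35–45 min after each addition. Response is expressed as % of the 30 μM phenylephrine maximum. Mean ± SEM, n = 3–4.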

Series [7] is filed under the species Rattus norvegicus. Kind of series: Percent of maximal contractile response to compound in rat thoracic aorta strips in the presence of PBZ and CIR.
Series [8] is filed under the species Rattus norvegicus. Kind of series: Concentration that produces 50% of the maximal response to compound in rat thoracic aorta strips. The class given is functional. In short, it runs like this:
as §1

For series [9], the species on record is Rattus norvegicus. Kind of series: Concentration that produces 50% of the maximal response to compound in rat thoracic aorta strips in the presence of nifedipine. The class given is functional. In short, it runs like this: (§4)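 Aortic strips were pretreated with nifedipine 10^-6 M for 60 min. The stock was 0.01 M in EtOH, diluted in 0.01 M sodium phosphate, pH 7.4. Cumulative analog curves followed, read 35–45 min after each addition. Emax is expressed relative to the compound alone. Mean ± SEM, n = 3–4; paired comparison.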

For series [10], the species on record is Rattus norvegicus. Kind of series: Percent of maximal contractile response to compound in rat thoracic aorta strips in the presence of PBZ and IDA. In short, it runs like this: as §3
Series [11] is filed under the species Rattus norvegicus. Kind of series: Concentration that produces 50% of the maximal response to compound in rat thoracic aorta strips in the presence of PBZ and CIR. The class given is functional.
Series [12] is filed under the species Rattus norvegicus. Kind of series: Percent of maximal contractile response to compound in rat thoracic aorta strips in the presence of nifedipine. In a few lines:
as §4

Series [13] is filed under the species Rattus norvegicus. Kind of series: Concentration that produces 50% of the maximal response to compound in rat thoracic aorta strips in the presence of PBZ and IDA.
The species named for series [14] is Rattus norvegicus. Kind of series: Percent of maximal contractile response to compound in rat thoracic aorta strips v.
The species named for series [15] is Rattus norvegicus. Kind of series: Concentration that produces 50% of the maximal response to compound in rat thoracic aorta strips in the presence of verapamil. Format: functional. In a few lines: (§5)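 Verapamil was given for 60 min before cumulative analog curves on rat aortic strips; the methods give 10^-5 M and the table footnote gives 10^-6 M. Responses were read 35–45 min after each addition. Emax is relative to the compound's own maximal contraction without verapamil. Mean ± SEM, n = 3–4.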

The species entered for series [16] is Rattus norvegicus. Kind of series: Percent of maximal contractile response to compound in rat thoracic aorta strips presence of PBZ and CIR.
The species named for series [17] is Rattus norvegicus. Kind of series: Concentration that produces 50% of the maximal response to compound in rat thoracic aorta strips in the presence of calcium deficient buffer. Format: functional. In short, it runs like this: (§6)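 Cumulative analog concentration-response curves were run on rat thoracic aorta strips in calcium-deficient PSS. Responses were read 35–45 min after each addition. Emax is relative to the maximal contraction of the compound alone in normal PSS. Mean ± SEM, n = 3–4; paired t test.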

The species entered for series [18] is Rattus norvegicus. Kind of series: Concentration that produces 50% of the maximal response to compound in rat thoracic aorta strips in the presence of PBZ and IDA at 1 uM. Format: functional. In a few lines: (§7)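 Strips were exposed to 30 nM PBZ for 20 min, washed out, then held in idazoxan for 1 h: 0.1 μM or 1 μM. Analog-induced contractions were read 20–30 min after addition and expressed against the 30 μM phenylephrine maximum obtained before treatment.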

For series [19], the species on record is Rattus norvegicus. Kind of series: Percent of maximal contractile response to compound in rat thoracic aorta strips in the presence of verapamil. In a few lines:
as §5

For series [20], the species on record is Rattus norvegicus. Kind of series: Percent of maximal contractile response to compound in rat thoracic aorta strips in the presence of PBZ and IDA at 0.1 uM. In a few lines: as §7
The species named for series [21] is Rattus norvegicus. Kind of series: Percent of maximal contractile response to compound in rat thoracic aorta strips in the presence of PBZ and IDA at 1 uM. In a few lines: as §7
The species named for series [22] is Rattus norvegicus. Kind of series: Concentration that produces 50% of the maximal response to compound in rat thoracic aorta strips in the presence of PBZ and IDA at 0.1 uM. Format: functional. In a few lines: as §7
The species named for series [23] is Rattus norvegicus. Kind of series: Percent of maximal contractile response to compound in rat thoracic aorta strips in the presence of calcium deficient buffer. In a few lines: as §6
The mark [24] stands for this setting: Rattus norvegicus, Thoracic aorta, read-out: Emax.
Setting [25] is: Rattus norvegicus, Thoracic aorta.

Consider `O=C(CI)Nc1ccc(CC2=NCCN2)cc1`, for which, in [1], the EC50 was 47 µM. The values for the Emax in series [2] and in series [3] were 25% and 13%, respectively.
`Cc1ccc(CC2=NCCN2)cc1`: the EC50 in [1] was found to be 57 µM. The results for the Emax in [2] and in series [3] were 14% and 5%, respectively.
Take `O=C(CCl)Nc1ccc(CC2=NCCN2)cc1`: the EC50 in series [1] came out at 116 µM; in [4], 129 µM. Moreover, the Emax in series [2] came to 41%; in [3] it was 32%.
As for `S=C=Nc1ccc(Cc2ncc[nH]2)cc1`, the Emax in series [5] (setting [24]) turned out to be 100%; in [7], 102%; in [2] it was 70%; in [10], 79%; in [3], 68%; in [12], 35%. The EC50 was 31 µM in [1]; 40.9 µM in [6]; 28.6 µM in series [8] (setting [25]); 38.9 µM in series [9]; 25.5 µM in series [11]; 36 µM in series [4].
In the case of `Nc1ccc(CC2=NCCN2)cc1`, the EC50 in [1] is 3 µM; in series [4] it was 31 µM. Besides, the Emax in series [2] is 69%; in [3], 9%.
For `S=C=Nc1ccc(CCC2=NCCN2)cc1`, the Emax in series [5] (setting [24]) came to 100%; in [7] it was 100%; in series [2], 107%; in [10], 114%; in series [3], 102%; in series [12], 21%. Besides, the EC50 in [1] worked out at 29 µM; in series [6] it was 18.1 µM; in [8] (setting [25]), 18.3 µM; in series [9] it was 67 µM; in [11], 14.9 µM; in series [4], 29 µM.
On to `CN(C)CCc1ccc(N=C=S)cc1`, for which the maximal response (Emax) was 100% in series [5] (setting [24]); 91% and 94% in series [5] (rat, in vitro); 98% in series [2]; 113% in [3]; 29% in series [12]. Moreover, the EC50 was 41 µM in [1]; 16.9 µM and 16.3 µM in series [8]; 16.8 µM in [8] (setting [25]); 48.5 µM in [9]; 33 µM in series [4].
With `S=C=Nc1ccc(OCC2=NCCN2)cc1`, the Emax in series [5] (setting [24]) worked out at 100%; in [7], 117%; in series [2] it was 108%; in [14], 110%; in series [3] it was 117%; in [12] it was 11%. The EC50 in [1] came to 69 µM; in series [13] it was 16.1 µM; in [8] (setting [25]), 17.2 µM; in [9], 52.1 µM; in series [11], 16.4 µM; in series [4], 47 µM.
With `S=C=Nc1ccc(CC2=NCCN2)cc1`, the EC50 was 21.4 µM in series [15]; 12.7 µM in series [17]; 48 µM in series [1]; 45 µM and 5.8 µM in [8]; 19.8 µM in series [9]; 43 µM in series [11]. For the same molecule, the EC50 in series [18] came to 54 µM; in [4], 52 µM; in [22], 54 µM. The maximum response (Emax) in series [16] is 94%; in series [5] (setting [24]), 100%; in series [5] (rat, in vitro), 100%; in series [2], 118%; in series [3], 100%; in series [19] it was 48%. The Emax in series [20] worked out at 104%; in series [12] it was 42%; in series [21], 105%; in series [23], 34%.
On to `S=C=Nc1ccc(CC2=NCCN2)cc1I`, for which the results for the concentration for a half-maximal effect (EC50) in [1] and in series [4] were 10 µM and 58 µM, respectively. Also, the results for the Emax in series [2] and in series [3] were 31% and 28%, respectively.
